{"data": "Assay results from different studies", "organism": "Human immunodeficiency virus 1", "read-out": "viral replication", "note": "Compare with care: the assays were run in different laboratories."}
{"Structure (SMILES)": "C[C@@H](O[C@H]1OCCN(Cc2n[nH]c(=O)[nH]2)[C@H]1c1ccc(F)cc1)c1cc(C(F)(F)F)cc(C(F)(F)F)c1", "mode": "inhibitor", "cell line": "human PBMC", "notes": "clinical isolate", "endpoint": "IC50", "result": "6370 nM"}
{"Structure (SMILES)": "COc1ccccc1NC(=O)c1ccccc1Cl", "cell line": "MT4", "endpoint": "IC50", "result": "> 50000 nM"}
{"Structure (SMILES)": "CC(C)CN(C[C@@H](O)[C@H](Cc1ccccc1)NC(=O)O[C@H]1CCO[C@H]2OCC[C@H]21)S(=O)(=O)c1ccc(B(O)O)cc1", "mode": "inhibitor", "cell line": "MT2", "endpoint": "IC50", "result": "120 nM"}
{"Structure (SMILES)": "Cc1c(O)cccc1C(=O)N[C@@H](CSc1ccccc1)[C@H](O)CN1C[C@H]2CCCC[C@H]2C[C@H]1C(=O)NC(C)(C)C", "cell line": "human PBMC", "endpoint": "IC50", "result": "12 nM"}
{"Structure (SMILES)": "CC(C)CN(C[C@@H](O)[C@H](Cc1ccccc1)NC(=O)O[C@H]1CO[C@H]2OCC[C@H]21)S(=O)(=O)c1ccc(B(O)O)cc1", "cell line": "MT4", "endpoint": "IC50", "result": "48.9 nM"}
{"Structure (SMILES)": "Cc1cn([C@H]2C[C@H](N=[N+]=[N-])[C@@H](CO)O2)c(=O)[nH]c1=O", "cell line": "human PBMC", "notes": "clinical isolate", "endpoint": "IC90", "result": "> 1000 nM"}
{"Structure (SMILES)": "CSCC[C@H](NC(C)=O)C(=O)N[C@@H](CC(C)C)C(=O)N[C@@H](CCCNC(=N)N)C(=O)N[C@@H](Cc1c[nH]c2ccccc12)C(=O)N[C@@H](CO)C(=O)N[C@@H](CCCNC(=N)N)C(=O)N[C@@H](CCCCN)C(=O)N[C@@H](CC(C)C)C(=O)N1CCC[C@H]1C(=O)N[C@@H](CS)C(=O)N[C@H](C(=O)N[C@@H](CO)C(=O)O)C(C)C", "mode": "inhibitor", "cell line": "TZM-bl", "endpoint": "IC50", "result": "> 10000 nM"}
{"Structure (SMILES)": "CC(C)c1nc(CN(C)C(=O)N[C@H](C(=O)N[C@@H](Cc2ccccc2)C[C@H](O)[C@H](Cc2ccccc2)NC(=O)OCc2cncs2)C(C)C)cs1", "mode": "inhibitor", "cell line": "human PBMC", "notes": "clinical isolate", "endpoint": "IC90", "result": "92.3 nM"}
{"Structure (SMILES)": "CC(C)CN(C[C@@H](O)[C@H](Cc1ccccc1)NC(=O)O[C@H]1CCO[C@H]2OCC[C@H]21)S(=O)(=O)c1ccc(C(=O)O)cc1", "mode": "inhibitor", "cell line": "MT2", "endpoint": "IC50", "result": "> 1000 nM"}
{"Structure (SMILES)": "CC(C)CN(C[C@@H](O)[C@H](Cc1ccccc1)NC(=O)O[C@H]1CO[C@H]2OCC[C@H]21)S(=O)(=O)c1ccc(N)cc1", "cell line": "MT2", "endpoint": "IC50", "result": "3.3 nM"}
{"Structure (SMILES)": "CC(C)Nc1cccnc1N1CCN(C(=O)c2cc3cc(NS(C)(=O)=O)ccc3[nH]2)CC1", "mode": "inhibitor", "cell line": "human PBMC", "notes": "clinical isolate", "endpoint": "IC50", "result": "30.6 nM"}
{"Structure (SMILES)": "Cc1cccc(C)c1OCC(=O)N[C@@H](Cc1ccccc1)[C@@H](O)C[C@H](Cc1ccccc1)NC(=O)[C@H](C(C)C)N1CCCNC1=O", "cell line": "MT4", "endpoint": "IC50", "result": "13 nM"}
